From ChEMBL document CHEMBL4609978, “Synthesis and evaluation of 2'-dihalo ribonucleotide prodrugs with activity against hepatitis C virus” (Bioorg Med Chem, 2020)
Values after ≈ are worked out from the molar mass of the structure shown.

Key:
[1] = tested on: Hepatitis C virus; experiment: Antiviral activity against HCV genotype 1a H77 infected in human HuH7 replicon cells assessed as inhibition of viral replication after 3 days by luciferase reporter gene assay; assay type: functional, organism-based, Hepacivirus hominis; details: subtype 1a H77, Huh-7, 72 h
Procedure, shortened: (§1)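 Stable subgenomic replicon cell lines (genotype 1a-H77 or 1b-Con1) carrying a luciferase reporter; compounds added in DMEM with 5% FBS, cells incubated 3 days with or without compound, then lysed and luciferase activity read; EC50 from nonlinear regression fit to 4-parameter logistic equation.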

[2] = tested on: Hepatitis C virus; experiment: Antiviral activity against HCV genotype 1b Con1 infected in human HuH7 replicon cells assessed as inhibition of viral replication after 3 days by luciferase reporter gene assay; assay type: functional, organism-based, Hepacivirus hominis; details: subtype 1b Con1, Huh-7, 72 h; procedure, shortened: as §1
[3] = Prodrug conversion in Beagle dog liver assessed as nucleotide triphosphate level at 5 mg/kg, po administered as single dose measured after 4 hrs by LC-MS/MS analysis; assay type: ADME, organism-based, Canis lupus familiaris; details: in vivo
[4] = Prodrug conversion in Beagle dog liver assessed as nucleotide triphosphate level at 5 mg/kg, po co-dosed with 5 mg/kg sofosbuvir measured after 4 hrs by LC-MS/MS analysis; assay type: ADME, organism-based, Canis lupus familiaris; details: in vivo
Procedure, shortened: (§2)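 Beagle dogs (3 per time point) given single oral prodrug 5 mg/kg in EtOH:PEG-400:Phosal 53 MCT (10:30:60, w/w), cassette-dosed with sofosbuvir 5 mg/kg as internal standard; liver biopsies at 4 or 24 h, flash frozen, triphosphate measured by LC-MS/MS.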

[5] = Prodrug conversion in Beagle dog liver assessed as nucleotide triphosphate level at 5 mg/kg, po administered as single dose measured after 24 hrs by LC-MS/MS analysis; assay type: ADME, organism-based, Canis lupus familiaris; details: in vivo
[6] = Prodrug conversion in Beagle dog liver assessed as nucleotide triphosphate level at 5 mg/kg, po co-dosed with 5 mg/kg sofosbuvir measured after 24 hrs by LC-MS/MS analysis; assay type: ADME, organism-based, Canis lupus familiaris; details: in vivo; procedure, shortened: as §2
[7] = Prodrug conversion in Beagle dog liver assessed as nucleotide triphosphate level at 5 mg/kg, po qd for 4 days and measured at 24 hrs post-last dose by LC-MS/MS analysis; assay type: ADME, organism-based, Canis lupus familiaris; details: in vivo
[8] = Prodrug conversion in Beagle dog liver assessed as nucleotide triphosphate level at 5 mg/kg, po qd for 4 days co-dosed with 5 mg/kg sofosbuvir and measured at 24 hrs post-last dose by LC-MS/MS analysis; assay type: ADME, organism-based, Canis lupus familiaris; details: in vivo
Procedure, shortened: (§3)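 Beagle dogs (3 per time point) dosed orally once daily for 4 days with prodrug (1 or 5 mg/kg) in EtOH:PEG-400:Phosal 53 MCT (10:30:60, w/w) together with sofosbuvir 5 mg/kg; liver biopsy 24 h after final dose, flash frozen, triphosphate by LC-MS/MS.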

[9] = Distribution coefficient, logD of compound by HT-LCMS analysis; assay type: physicochemical; details: octanol/water
[10] = Aqueous solubility of compound in pH 7.4 phosphate buffer; assay type: physicochemical
[11] = Stability in dog plasma assessed as parent compound remaining after 4 hrs; assay type: ADME, cell-free, Canis lupus familiaris; details: read-out: Stability
Procedure, shortened: (§4)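 Prodrug incubated 4 h at 37 °C in dog or human plasma; result given as percent parent remaining.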

[12] = Stability in human plasma assessed as parent compound remaining after 4 hrs; assay type: ADME, cell-free; details: read-out: Stability; procedure, shortened: as §4
[13] = Unbound drug level in dog plasma; assay type: ADME, cell-free, Canis lupus familiaris
[14] = Unbound drug level in human plasma; assay type: ADME, cell-free
[15] = Intrinsic clearance in dog hepatocytes; assay type: ADME, cell-based, Canis lupus familiaris, Hepatocyte; details: read-out: CLH (converted)
[16] = Intrinsic clearance in human hepatocytes; assay type: ADME, cell-based, Hepatocyte; details: read-out: CLH (converted)
[17] = Prodrug conversion in Beagle dog liver assessed as nucleotide triphosphate level at 1 mg/kg, po qd for 4 days co-dosed with 5 mg/kg sofosbuvir and measured at 24 hrs post-last dose by LC-MS/MS analysis; assay type: ADME, organism-based, Canis lupus familiaris; details: in vivo; procedure, shortened: as §3
[18] = Prodrug conversion in human primary hepatocytes assessed as nucleotide triphosphate level at 100 uM incubated for 4 hrs followed by compound wash-out for 20 hrs and measured following 4 hrs incubation period by LC-MS/MS analysis; assay type: ADME, cell-based, Hepatocyte
Procedure, shortened: (§5)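 Cryopreserved primary human hepatocytes plated ~55,000 viable cells/well on collagen, medium changed after 4–6 h to Williams E maintenance medium with Geltrex 0.35 mg/mL, overnight at 37 °C; prodrug 100 µM for 4 h, then washed; second plate held a further 20 h drug-free; cells washed with ice-cold HBSS, triphosphate measured by LC-MS/MS at 4 or 24 h.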

[19] = Prodrug conversion in human primary hepatocytes assessed as nucleotide triphosphate level at 100 uM incubated for 4 hrs and followed by compound washout for 20 hrs and measured following 24 hrs incubation period by LC-MS/MS analysis; assay type: ADME, cell-based, Hepatocyte; procedure, shortened: as §5
[20] = tested on: Hepatitis C virus; experiment: Antiviral activity against HCV genotype 1b Con1 over expressing CES1 infected in human HuH7 replicon cells assessed as inhibition of viral replication after 3 days by luciferase reporter gene assay; assay type: functional, organism-based, Hepacivirus hominis; details: subtype 1b Con1, Huh-7, 72 h
[21] = Prodrug conversion in Beagle dog liver assessed as increase in nucleotide triphosphate level at 5 mg/kg, po co-dosed with 5 mg/kg sofosbuvir measured after 24 hrs by LC-MS/MS analysis relative to sofosbuvir; assay type: ADME, organism-based, Canis lupus familiaris; details: in vivo; procedure, shortened: as §2
[22] = Prodrug conversion in human primary hepatocytes assessed as increase in nucleotide triphosphate level at 100 uM incubated for 4 hrs followed by compound wash-out for 20 hrs and measured following 4 hrs incubation period by LC-MS/MS analysis relative to sofosbuvir; assay type: ADME, cell-based, Hepatocyte
[23] = Prodrug conversion in Beagle dog liver assessed as increase in nucleotide triphosphate level at 5 mg/kg, po co-dosed with 5 mg/kg sofosbuvir measured after 4 hrs by LC-MS/MS analysis relative to sofosbuvir; assay type: ADME, organism-based, Canis lupus familiaris; details: in vivo; procedure, shortened: as §2
[24] = Cytotoxicity against human HuH7 cells assessed as reduction in cell viability; assay type: cell-based, Huh-7; details: read-out: TD50 (the source's name)
[25] = tested on: Hepatitis C virus; experiment: Antiviral activity against HCV genotype 1b Con1 expressing wild type NS5B infected in human HuH7 replicon cells assessed as inhibition of viral replication after 4 days by luciferase reporter gene based assay; assay type: functional, organism-based, Hepacivirus hominis; details: subtype 1b Con1, Huh-7, 96 h
[26] = tested on: Hepatitis C virus; experiment: Antiviral activity against HCV genotype 1b Con1 expressing NS5B S282T mutant infected in human HuH7 replicon cells assessed as inhibition of viral replication after 4 days by luciferase reporter gene based assay; assay type: functional, organism-based, Hepacivirus hominis; details: subtype 1b Con1, Huh-7, 96 h
[27] = tested on: Hepatitis C virus; experiment: Antiviral activity against HCV genotype 2a expressing wild type NS5B infected in human HuH7 replicon cells assessed as inhibition of viral replication after 4 days by luciferase reporter gene based assay; assay type: functional, organism-based, Hepacivirus hominis; details: subtype 2a, Huh-7, 96 h
[28] = tested on: Hepatitis C virus; experiment: Antiviral activity against HCV genotype 2a expressing NS5B S282T mutant infected in human HuH7 replicon cells assessed as inhibition of viral replication after 4 days by luciferase reporter gene based assay; assay type: functional, organism-based, Hepacivirus hominis; details: subtype 2a, Huh-7, 96 h
[29] = tested on: Hepatitis C virus; experiment: Antiviral activity against HCV genotype 3a expressing wild type NS5B infected in human HuH7 replicon cells assessed as inhibition of viral replication after 4 days by luciferase reporter gene based assay; assay type: functional, organism-based, Hepacivirus hominis; details: subtype 3a, Huh-7, 96 h
[30] = tested on: Hepatitis C virus; experiment: Antiviral activity against HCV genotype 3a expressing NS5B S282T mutant infected in human HuH7 replicon cells assessed as inhibition of viral replication after 4 days by luciferase reporter gene based assay; assay type: functional, organism-based, Hepacivirus hominis; details: subtype 3a, Huh-7, 96 h
[31] = tested on: Hepatitis C virus; experiment: Antiviral activity against HCV genotype 4a expressing wild type NS5B infected in human HuH7 replicon cells assessed as inhibition of viral replication after 4 days by luciferase reporter gene based assay; assay type: functional, organism-based, Hepacivirus hominis; details: subtype 4a, Huh-7, 96 h
[32] = tested on: Hepatitis C virus; experiment: Antiviral activity against HCV genotype 6a expressing wild type NS5B infected in human HuH7 replicon cells assessed as inhibition of viral replication after 4 days by luciferase reporter gene based assay; assay type: functional, organism-based, Hepacivirus hominis; details: subtype 6a, Huh-7, 96 h
[33] = tested on: Hepatitis C virus; experiment: Potency index, ratio of sofosbuvir EC50 to compound EC50 for HCV genotype 1a H77 infected in human HuH7 replicon cells assessed as inhibition of viral replication after 3 days by luciferase reporter gene assay; assay type: functional, Hepacivirus hominis, subtype 1a H77, Huh-7
Procedure, shortened: (§6)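 Stable subgenomic luciferase-reporter replicon Huh-7 lines, genotype 1a-H77 or 1b-Con1. Test compound and sofosbuvir comparator each run in DMEM with 5% FBS for 3 days. Cells lysed and luciferase activity read. EC50 obtained by nonlinear regression to a 4-parameter logistic equation. Index is sofosbuvir EC50 divided by compound EC50, both from this assay.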

[34] = tested on: Hepatitis C virus; experiment: Potency index, ratio of sofosbuvir EC50 to compound EC50 for HCV genotype 1b Con1 infected in human HuH7 replicon cells assessed as inhibition of viral replication after 3 days by luciferase reporter gene assay; assay type: functional, Hepacivirus hominis, subtype 1b Con1, Huh-7; procedure, shortened: as §6

Compound	EC50 [1]	EC50 [2]	Drug metabolism [3]	Drug metabolism [4]	Drug metabolism [5]	Drug metabolism [6]	Drug metabolism [7]	Drug metabolism [8]	logD [9]	solubility [10]	remaining at 4 h [11]	remaining at 4 h [12]	fraction unbound [13]	fraction unbound [14]	CLint scaled [15]	CLint scaled [16]	Drug metabolism [18]	Drug metabolism [19]	EC50 [20]	fold change (FC) [22]	other results
CCOC(=O)C(C)(C)N[P@@](=O)(OC[C@H]1O[C@@H](n2ccc(=O)[nH]c2=O)[C@](Cl)(Br)[C@@H]1O)Oc1ccccc1	2720 nM	2560 nM	7.21 µM	5.35 µM	2.64 µM	4.03 µM	1.43 µM	6.05 µM	3.07	> 200 µM	100%	92%	0.187	0.31	98.3 mL/min/kg	155 mL/min/kg	–	–	–	–	–
CCOC(=O)C(C)(C)N[P@](=O)(OC[C@H]1O[C@@H](n2ccc(=O)[nH]c2=O)[C@@](F)(Br)[C@@H]1O)Oc1ccccc1	259 nM	434 nM	43.3 µM	7 µM	42.7 µM	6.64 µM	8.18 µM	–	2.86	519 µM (≈ 308 µg/mL)	100%	98%	0.317	0.473	123 mL/min/kg	132 mL/min/kg	3600 µM	736 µM	69 nM	30 to 40	Drug metabolism [17]: 10.7 µM; fold change (FC) [21]: 5 to 6; fold change (FC) [23]: 5 to 6
CCOC(=O)C(C)(C)N[P@](=O)(OC[C@H]1O[C@@H](n2ccc(=O)[nH]c2=O)[C@](Cl)(Br)[C@@H]1O)Oc1ccccc1	644 nM	952 nM	8.83 µM	15.03 µM	2.1 µM	5.44 µM	2.89 µM	11.1 µM	3.11	> 200 µM	86%	100%	0.133	0.24	200 mL/min/kg	268 mL/min/kg	2818 µM	203 µM	154 nM	30 to 40	–
CC(C)OC(=O)[C@H](C)N[P@](=O)(OC[C@H]1O[C@@H](n2ccc(=O)[nH]c2=O)[C@@](F)(Br)[C@@H]1O)Oc1ccccc1	56 nM	87 to 95 nM	11.5 µM	7.39 µM	6.61 µM	8.87 µM	–	–	3.07	> 200 µM	86%	100%	0.367	0.43	–	257 mL/min/kg	192 µM	91 µM	56 nM	–	CC50 [24]: > 100000 nM; EC50 [25]: 15.2 nM; EC50 [26]: 134 nM; EC50 [27]: 189 nM; EC50 [28]: 308 nM; EC50 [29]: 12.7 nM; EC50 [30]: 75.3 nM; EC50 [31]: 25.7 nM; EC50 [32]: 14.5 nM; Ratio EC50 [33]: 2 - 3; Ratio EC50 [34]: 2 - 3
